Results as given in ChEMBL document CHEMBL3244000, “Aromatic hydroxylation of beta-adrenergic antagonists. Formation of 4'- and 5'-hydroxy-1-(isopropylamino)-3-[2'-allyloxy)phenoxy]-2-propanol from oxprenolol” (J Med Chem, 1979).

Assays:
[1] = Drug level in Sprague-Dawley rat urine treated with oxprenolol hydrochloride at 20 mg/kg, ip measured after 24 hrs by GC-CIMS analysis in presence of beta-glucuronidase and CH2N2; assay type: ADME, organism-based; design: dose 20 mg/kg, route intraperitoneal; conditions: in vivo
Method in brief: (§1)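 Six male Sprague-Dawley rats (120 g) were given oxprenolol hydrochloride ip at 20 mg/kg (4 mg/mL in sterile isotonic water). Urine was collected over 24 h in metabolic cages and pooled, then incubated overnight at 37 °C with 9200 units β-glucuronidase in pH 5.0 acetate buffer. Extract was methylated with diazomethane and TFA-derivatized. GC-CIMS monitored QM ions; isomer ratio was taken from the total ion current tracings.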

[2] = Drug level in Sprague-Dawley rat urine treated with oxprenolol hydrochloride at 20 mg/kg, ip measured after 24 hrs by GC-CIMS analysis; assay type: ADME, organism-based; design: dose 20 mg/kg, route intraperitoneal; conditions: in vivo; method in brief: as §1

| Drug excretion [1] | Drug excretion [2] | SMILES |
| --- | --- | --- |
| metabolite_detected | – | C=CCOc1cc(OC)ccc1OCC(O)CNC(C)C (centres undefined) |
| – | metabolite_detected | C=CCOc1cc(O)ccc1OCC(O)CNC(C)C (centres undefined) |
| – | metabolite_detected | C=CCOc1ccc(O)cc1OCC(O)CNC(C)C (centres undefined) |
| metabolite_detected | – | C=CCOc1ccc(OC)cc1OCC(O)CNC(C)C (centres undefined) |
